Assay results as given in publication PMC3066299 (Bioorganic & medicinal chemistry, 2011).
Like-named read-outs stand apart in the source and are kept apart here. One block for each compound: values may come before it.

Tests used:
[1] = biological target: GHSR; details: read-out: GHSR binding affinity Ki; cited from earlier work
[2] = type: in vivo, CD1 mice; details: for Brain regional distribution: i.v., mean ± SD (n=3)
In short: (§1)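 Male CD1 mice (23-28 g) received the radiotracer i.v. via a lateral tail vein: 0.1 mCi in 0.2 ml saline, specific radioactivity ~4000 mCi/µmol. Animals were killed by cervical dislocation at set times up to 90 min. Brain regions and body organs were removed, dissected on ice, weighed and gamma-counted alongside injectate standards. Uptake was expressed as %ID/g tissue.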

[3] = Baseline dissection study, whole body distribution of radioactivity in CD1 mice; type: in vivo; details: mean ± SD (n=5)
In short: as §1

[4] = biological target: GHSR (Mus musculus, UniProt Q99P50); test: Blocking dissection studies in mice with GHSR antagonist 2; type: in vivo, CD1 mice; details: for Whole body distribution: block with 2 (1 mg/kg), 90 min, mean ± SD (n=5), P>0.05 vs baseline
In short: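 Male CD1 mice were pretreated s.c. with a GHSR blocker at 1 mg/kg, or with vehicle (saline/alcohol 9:1, 0.1 mL). Fifteen minutes later they received radiotracer i.v. (0.1 mCi in 0.2 mL saline, ~4000 mCi/µmol). Tissues were harvested 90 min after tracer and counted for radioactivity. Groups were five animals each, baseline and blockade.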

[5] = Observation of pharmacological effects after tracer dose in CD1 mice; type: in vivo; details: tracer dose approximately 0.5 nmol/kg, intravenously, CD1 mice (n=30)

Chain of GHSR (Mus musculus, UniProt Q99P50) (Q99P50 whole entry): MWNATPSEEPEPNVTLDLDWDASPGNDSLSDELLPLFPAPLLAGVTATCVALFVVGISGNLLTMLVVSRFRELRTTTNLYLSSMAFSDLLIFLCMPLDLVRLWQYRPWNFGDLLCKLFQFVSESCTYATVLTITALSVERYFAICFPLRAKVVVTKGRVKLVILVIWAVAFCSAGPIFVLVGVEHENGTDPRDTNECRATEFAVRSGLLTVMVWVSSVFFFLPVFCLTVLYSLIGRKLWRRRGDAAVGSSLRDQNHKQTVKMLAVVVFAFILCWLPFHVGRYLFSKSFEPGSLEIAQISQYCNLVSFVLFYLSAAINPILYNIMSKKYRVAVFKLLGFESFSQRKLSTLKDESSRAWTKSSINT

Structure (SMILES): Cc1ccccc1-c1nc2ccc(Oc3ccc(F)cc3)cc2c(=O)n1CC1CCCN(C(C)C)C1 (stereo not drawn) [N-isopropyl derivative]
Ki [1]: 0.47 nM

Brain regional distribution ([2]; Cerebellum, 10 min): 0.63±0.06 %injected dose /g tissue | Brain regional distribution ([2]; Cerebellum, 30 min): 0.56±0.09 %injected dose /g tissue | Brain regional distribution ([2]; Cerebellum, 60 min): 0.59±0.08 %injected dose /g tissue | Brain regional distribution ([2]; Cerebellum, 90 min): 0.59±0.10 %injected dose /g tissue | Brain regional distribution ([2]; Cortex, 10 min): 0.63±0.09 %injected dose /g tissue | Brain regional distribution ([2]; Cortex, 30 min): 0.60±0.06 %injected dose /g tissue | Brain regional distribution ([2]; Cortex, 60 min): 0.65±0.12 %injected dose /g tissue | Brain regional distribution ([2]; Cortex, 90 min): 0.66±0.15 %injected dose /g tissue | Brain regional distribution ([2]; Hippocampus, 10 min): 0.60±0.13 %injected dose /g tissue | Brain regional distribution ([2]; Hippocampus, 30 min): 0.59±0.09 %injected dose /g tissue | Brain regional distribution ([2]; Hippocampus, 60 min): 0.71±0.08 %injected dose /g tissue | Brain regional distribution ([2]; Hippocampus, 90 min): 0.65±0.12 %injected dose /g tissue | Brain regional distribution ([2]; Hypothalamus, 10 min): 0.56±0.08 %injected dose /g tissue | Brain regional distribution ([2]; Hypothalamus, 30 min): 0.58±0.08 %injected dose /g tissue | Brain regional distribution ([2]; Hypothalamus, 60 min): 0.74±0.12 %injected dose /g tissue | Brain regional distribution ([2]; Hypothalamus, 90 min): 0.86±0.20 %injected dose /g tissue | Brain regional distribution ([2]; Rest of brain, 10 min): 0.54±0.07 %injected dose /g tissue | Brain regional distribution ([2]; Rest of brain, 30 min): 0.57±0.06 %injected dose /g tissue | Brain regional distribution ([2]; Rest of brain, 60 min): 0.62±0.02 %injected dose /g tissue | Brain regional distribution ([2]; Rest of brain, 90 min): 0.54±0.08 %injected dose /g tissue | hypothalamus-to-cerebellum ratio ([2]; value reached over the 90 min observation period): 1.6 | Whole body distribution ([3]; Adrenals, 10 min): 15.57±1.76 %injected dose /g tissue | Whole body distribution ([3]; Adrenals, 30 min): 10.77±2.65 %injected dose /g tissue | Whole body distribution ([3]; Adrenals, 90 min): 7.87±1.22 %injected dose /g tissue | Whole body distribution ([3]; Blood, 10 min): 2.14±0.13 %injected dose /g tissue | Whole body distribution ([3]; Blood, 30 min): 1.87±0.31 %injected dose /g tissue | Whole body distribution ([3]; Blood, 90 min): 2.01±0.29 %injected dose /g tissue | Whole body distribution ([3]; Heart, 10 min): 5.11±0.30 %injected dose /g tissue | Whole body distribution ([3]; Heart, 30 min): 3.91±0.55 %injected dose /g tissue | Whole body distribution ([3]; Heart, 90 min): 2.94±0.33 %injected dose /g tissue | Whole body distribution ([3]; Liver, 10 min): 18.63±1.29 %injected dose /g tissue | Whole body distribution ([3]; Liver, 30 min): 14.60±1.89 %injected dose /g tissue | Whole body distribution ([3]; Liver, 90 min): 13.46±0.97 %injected dose /g tissue | Whole body distribution ([3]; Lung, 10 min): 26.44±1.32 %injected dose /g tissue | Whole body distribution ([3]; Lung, 30 min): 24.02±8.55 %injected dose /g tissue | Whole body distribution ([3]; Lung, 90 min): 14.74±3.46 %injected dose /g tissue | Whole body distribution ([3]; Muscle, 10 min): 3.79±0.68 %injected dose /g tissue | Whole body distribution ([3]; Muscle, 30 min): 3.02±0.45 %injected dose /g tissue | Whole body distribution ([3]; Muscle, 90 min): 2.09±0.47 %injected dose /g tissue | Whole body distribution ([3]; Testis, 10 min): 1.07±0.01 %injected dose /g tissue | Whole body distribution ([3]; Testis, 30 min): 1.39±0.20 %injected dose /g tissue | Whole body distribution ([3]; Testis, 90 min): 1.96±0.14 %injected dose /g tissue | Whole body distribution ([4]; Adrenals): 10.02±1.80 %injected dose /g tissue | Whole body distribution ([4]; Blood): 2.01±0.53 %injected dose /g tissue | Whole body distribution ([4]; Heart): 3.74±0.57 %injected dose /g tissue | Whole body distribution ([4]; Liver): 14.77±1.02 %injected dose /g tissue | Whole body distribution ([4]; Lung): 16.28±3.65 %injected dose /g tissue | Whole body distribution ([4]; Muscle): 2.22±0.79 %injected dose /g tissue | Whole body distribution ([4]; Testis): 2.25±0.30 %injected dose /g tissue | specific binding ([4]; cerebral distribution in CD1 mice): 38% | observed pharmacological effects [5]: no observed pharmacological effects
Structure (SMILES): Cc1ccccc1-c1nc2ccc(Oc3ccc(F)cc3)cc2c(=O)n1C[C@H]1CCCN([11CH3])C1 [[^11C]1, (S)-6-(4-fluorophenoxy)-3-((1-[^11C]methylpiperidin-3-yl)methyl)-2-o-tolylquinazolin-4(3H)-one]

blockade of [11C]1 in the rest of the brain ([4]; blocking dose of 2 1 mg/kg s.c., 90 min after radioligand, P>0.05 (n=5)): minimal
Structure (SMILES): Cc1ccccc1-c1nc2ccc(Oc3ccc(F)cc3)cc2c(=O)n1C[C@H]1CCCNC1 [compound 2, (S)-6-(4-fluorophenoxy)-3-(piperidin-3-ylmethyl)-2-o-tolylquinazolin-4(3H)-one, reference compound]
Ki [1]: 0.9 nM
